What is called DC50 is the concentration giving 50% degradation. A word on the Kd: it is the concentration at which binding is half-saturated. As usually defined, the Emax is the greatest response seen or fitted, relative to the assay's reference. By IC50 is commonly meant the point on the concentration scale where inhibition reaches its midpoint. Higher therefore signals weaker potency in that assay.

Assay [1] has as its target T1, von Hippel-Lindau disease tumor suppressor/Serine/threonine-protein kinase TBK1 (Homo sapiens, UniProt Q9UHD2+P40337). The assay is described as follows: Induction of VHL-mediated TBK1 degradation in human Panc02.13 cells after 16 hrs by Western blot method. The assay is classed as cell-based. Summed up:
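For phospho-IRF3 read-out, TLR3 agonist Poly I:C added for the final 3 h. Cells lysed in RIPA buffer with protease/phosphatase inhibitors, lysates clarified at 16,000g, run on SDS-PAGE and immunoblotted for TBK1, pIRF3 and GAPDH.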
Target sequence in this assay (P40337 whole entry, one chain of several): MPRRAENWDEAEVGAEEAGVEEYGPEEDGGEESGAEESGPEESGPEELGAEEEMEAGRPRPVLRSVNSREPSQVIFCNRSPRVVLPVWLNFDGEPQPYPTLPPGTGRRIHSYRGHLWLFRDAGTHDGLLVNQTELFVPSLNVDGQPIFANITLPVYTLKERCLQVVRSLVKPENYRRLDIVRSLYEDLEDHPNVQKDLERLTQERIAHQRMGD

Assay [2] addresses T2, Serine/threonine-protein kinase TBK1 (Homo sapiens, UniProt Q9UHD2).
T2 sequence (Q9UHD2 whole entry): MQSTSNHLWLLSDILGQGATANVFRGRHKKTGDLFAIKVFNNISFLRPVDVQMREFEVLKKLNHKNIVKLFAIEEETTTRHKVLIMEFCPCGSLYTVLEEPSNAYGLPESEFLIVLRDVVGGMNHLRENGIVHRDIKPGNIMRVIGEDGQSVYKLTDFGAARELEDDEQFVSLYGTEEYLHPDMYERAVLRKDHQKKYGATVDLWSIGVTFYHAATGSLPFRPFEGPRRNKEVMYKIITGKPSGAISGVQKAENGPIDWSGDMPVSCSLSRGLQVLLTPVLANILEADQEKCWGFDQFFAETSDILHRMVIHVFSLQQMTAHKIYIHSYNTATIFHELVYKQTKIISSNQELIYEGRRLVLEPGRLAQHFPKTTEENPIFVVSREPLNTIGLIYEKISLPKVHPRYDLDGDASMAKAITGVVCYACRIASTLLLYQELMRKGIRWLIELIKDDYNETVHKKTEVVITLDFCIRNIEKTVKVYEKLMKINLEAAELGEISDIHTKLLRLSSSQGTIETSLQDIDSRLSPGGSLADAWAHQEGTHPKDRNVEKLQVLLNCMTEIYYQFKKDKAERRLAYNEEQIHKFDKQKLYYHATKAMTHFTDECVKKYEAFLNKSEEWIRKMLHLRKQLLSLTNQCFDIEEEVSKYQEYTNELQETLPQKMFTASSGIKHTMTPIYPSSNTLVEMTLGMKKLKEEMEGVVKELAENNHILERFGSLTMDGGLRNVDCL
The assay can be described thus: Binding affinity to human full length wild-type TBK1 expressed in mammalian expression system.

For assay [3], the target named is T1, von Hippel-Lindau disease tumor suppressor/Serine/threonine-protein kinase TBK1. The assay can be described thus: Induction of VHL-mediated TBK1 degradation in human Panc02.13 cells after 16 hrs by Western blot method relative to control. In kind it is cell-based. The method, boiled down: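 Panc02.13 cells grown in RPMI-1640 with 15% FBS and 10 units/mL human recombinant insulin, exposed to compound for 16 h. For phospho-IRF3 read-out, TLR3 agonist Poly I:C added for the final 3 h. Cells lysed in RIPA buffer with protease/phosphatase inhibitors, lysates clarified at 16,000g, run on SDS-PAGE and immunoblotted for TBK1, pIRF3 and GAPDH.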
Target sequence in this assay (P40337 whole entry, looked up, one chain of several): as the sequence (P40337 whole entry, one chain of several) above

Assay [4] deals with von Hippel-Lindau disease tumor suppressor/Elongin-C/Elongin-B/HIF1A (Homo sapiens, UniProt P40337+Q15369+Q15370+Q16665). The assay is described as follows: Inhibition of His-tagged VHL/elongin B/elongin C (unknown origin) interaction with HIF1alpha preincubated for 10 mins followed by fluorescin labelled HIF1alpha peptide addition measured after 2 hrs by fluorescence polarization assay. In kind it is protein-complex assay. The method, boiled down: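 VHL coexpressed and copurified with Elongin B and C (VCB). Compound preincubated 10 min with VHL in 50 mM Tris pH 7.5, 200 mM NaCl, 2 mM DTT, 1% DMSO. Polarization converted to percent binding against control wells; IC50 from four-parameter fit.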
von Hippel-Lindau disease tumor suppressor/Elongin-C/Elongin-B/HIF1A, sequence (P40337 whole entry, looked up): as the sequence (P40337 whole entry, one chain of several) above
von Hippel-Lindau disease tumor suppressor/Elongin-C/Elongin-B/HIF1A, sequence (Q15369 whole entry, looked up): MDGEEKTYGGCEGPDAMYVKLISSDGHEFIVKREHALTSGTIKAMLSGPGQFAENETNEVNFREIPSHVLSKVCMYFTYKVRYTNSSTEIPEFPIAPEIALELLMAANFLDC
von Hippel-Lindau disease tumor suppressor/Elongin-C/Elongin-B/HIF1A, sequence (Q15370 whole entry, looked up): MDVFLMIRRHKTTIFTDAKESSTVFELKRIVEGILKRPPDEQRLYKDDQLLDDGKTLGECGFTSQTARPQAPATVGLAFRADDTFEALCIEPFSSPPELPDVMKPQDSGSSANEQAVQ
von Hippel-Lindau disease tumor suppressor/Elongin-C/Elongin-B/HIF1A, sequence (Q16665 whole entry, looked up): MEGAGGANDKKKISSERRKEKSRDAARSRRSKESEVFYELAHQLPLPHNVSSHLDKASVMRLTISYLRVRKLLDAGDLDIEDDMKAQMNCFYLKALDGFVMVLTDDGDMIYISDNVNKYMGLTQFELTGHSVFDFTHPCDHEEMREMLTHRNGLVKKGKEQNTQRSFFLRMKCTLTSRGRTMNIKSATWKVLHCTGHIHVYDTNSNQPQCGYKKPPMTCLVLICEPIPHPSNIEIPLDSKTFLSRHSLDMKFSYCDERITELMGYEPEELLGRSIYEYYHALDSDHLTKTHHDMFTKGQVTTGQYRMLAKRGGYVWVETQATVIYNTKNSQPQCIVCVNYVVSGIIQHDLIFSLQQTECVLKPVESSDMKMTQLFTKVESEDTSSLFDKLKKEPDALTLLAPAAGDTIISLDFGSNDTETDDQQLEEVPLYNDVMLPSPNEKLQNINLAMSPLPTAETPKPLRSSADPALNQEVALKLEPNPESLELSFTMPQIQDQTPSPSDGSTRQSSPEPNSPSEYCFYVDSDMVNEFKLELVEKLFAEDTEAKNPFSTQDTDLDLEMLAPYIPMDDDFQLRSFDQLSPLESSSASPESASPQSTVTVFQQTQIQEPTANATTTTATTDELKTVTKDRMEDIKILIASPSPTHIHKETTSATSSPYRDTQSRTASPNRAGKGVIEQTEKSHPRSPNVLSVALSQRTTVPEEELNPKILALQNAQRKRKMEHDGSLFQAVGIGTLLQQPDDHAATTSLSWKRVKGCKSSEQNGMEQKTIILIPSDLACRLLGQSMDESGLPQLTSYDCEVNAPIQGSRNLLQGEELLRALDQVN
Background: Polarisation of emitted light reports the rotation of a fluorescent probe.

Molecules are shown by their SMILES.

`Cc1ncsc1-c1ccc(CNC(=O)[C@@H]2C[C@@H](O)CN2C(=O)[C@@H](NC(=O)COCCCOCCCCOCCCOc2ccc(Nc3nccc(NCCCN(C)C(=O)C4CCC4)n3)cc2)C(C)(C)C)cc1` returned a DC50 in assay [1] above 1000 nM. The compound further had a Kd in assay [2] of 725 nM.
In assay [1], `Cc1ncsc1-c1ccc(CNC(=O)[C@@H]2C[C@@H](O)CN2C(=O)[C@@H](NC(=O)COCCCOCCCCOCCCOc2ccc(Nc3ncc(C4CCC4)c(NCCCN(C)C(=O)C4CCC4)n3)cc2)C(C)(C)C)cc1` registered a half-maximal degradation concentration (DC50) of 544 nM. This compound gave a Kd in assay [2] of 1040 nM. In assay [3], the Emax came out at 70%.
The compound `Cc1ncsc1-c1ccc(CNC(=O)[C@@H]2C[C@@H](O)CN2C(=O)[C@@H](NC(=O)COCCOCCOCCCCOc2ccc(Nc3ncc(Br)c(NCCCN(C)C(=O)C4CCC4)n3)cc2)C(C)(C)C)cc1` registered a DC50 in assay [1] of 71 nM. In assay [3], this compound gave an Emax of 86%.
In the case of `Cc1cnc(Nc2ccc(OCCCOCCCCOCCCOCC(=O)N[C@H](C(=O)N3C[C@H](O)C[C@H]3C(=O)NCc3ccc(-c4scnc4C)cc3)C(C)(C)C)cc2)nc1NCCCN(C)C(=O)C1CCC1`, the DC50 in assay [1] came to 92 nM. In assay [2], the Kd amounted to 270 nM. The Emax in assay [3] came out at 89%.
The like results for `Cc1ncsc1-c1ccc(CNC(=O)[C@@H]2C[C@@H](O)CN2C(=O)[C@@H](NC(=O)COCCCOCCCCOCCCOc2ccc(Nc3ncc(I)c(NCCCN(C)C(=O)C4CCC4)n3)cc2)C(C)(C)C)cc1` were, in that order, 3 nM, 4 nM and 96%.
`Cc1ncsc1-c1ccc(CNC(=O)[C@@H]2C[C@@H](O)CN2C(=O)[C@@H](NC(=O)COCCCOCCCCOCCCOc2ccc(Nc3ncc(F)c(NCCCN(C)C(=O)C4CCC4)n3)cc2)C(C)(C)C)cc1` gave a DC50 in assay [1] of 282 nM. The compound also showed a Kd in assay [2] of 104 nM. The compound further displayed an Emax in assay [3] of 74%.
As for `Cc1ncsc1-c1ccc(CNC(=O)[C@@H]2C[C@@H](O)CN2C(=O)[C@@H](NC(=O)COCCCOCCCCCOc2ccc(Nc3ncc(Br)c(NCCCN(C)C(=O)C4CCC4)n3)cc2)C(C)(C)C)cc1`, it took 88 nM to reach half-maximal degradation in assay [1] (DC50). This compound yielded an Emax in assay [3] of 79%.
In assay [1], `Cc1ncsc1-c1ccc(CNC(=O)[C@@H]2C[C@@H](O)CN2C(=O)[C@@H](NC(=O)COCCCOCCCCOCCCOc2ccc(Nc3ncc(C(F)(F)F)c(NCCCN(C)C(=O)C4CCC4)n3)cc2)C(C)(C)C)cc1` showed a DC50 of 29 nM. This compound registered a Kd in assay [2] of 13 nM. The same compound displayed a maximal response (Emax) in assay [3] of 96%.
As to `CC[C@H](NC(=O)COCCCOCCCCOCCCOc1ccc(Nc2ncc(Br)c(NCCCN(C)C(=O)C3CCC3)n2)cc1)C(=O)N1C[C@H](O)C[C@H]1C(=O)NCc1ccc(-c2scnc2C)cc1`, the DC50 in assay [1] turned out to be 864 nM. In addition, the IC50 in assay [4] came out at 9900 nM. The Emax in assay [3] amounted to 71%.
Compound `C=Cc1cnc(Nc2ccc(OCCCOCCCCOCCCOCC(=O)N[C@H](C(=O)N3C[C@H](O)C[C@H]3C(=O)NCc3ccc(-c4scnc4C)cc3)C(C)(C)C)cc2)nc1NCCCN(C)C(=O)C1CCC1` registered a DC50 in assay [1] of 48 nM. The compound further registered a dissociation constant (Kd) in assay [2] of 130 nM. The compound also came in with an Emax in assay [3] of 96%.
In assay [1], `Cc1ncsc1-c1ccc(CNC(=O)[C@@H]2C[C@@H](O)CN2C(=O)[C@@H](NC(=O)COCCCOCCCOc2ccc(Nc3ncc(Br)c(NCCCN(C)C(=O)C4CCC4)n3)cc2)C(C)(C)C)cc1` had a DC50 above 1000 nM.
With `Cc1ncsc1-c1ccc(CNC(=O)[C@@H]2C[C@@H](O)CN2C(=O)[C@@H](NC(=O)COCCCOCCCCOCCCOc2ccc(Nc3ncc(Cl)c(NCCCN(C)C(=O)C4CCC4)n3)cc2)C(C)(C)C)cc1`, the DC50 in assay [1] came out at 10 nM. The compound further came in with a Kd in assay [2] of 10.4 nM. In assay [3], this compound showed an Emax of 96%.
In assay [1], `Cc1ncsc1-c1ccc(CNC(=O)[C@@H]2C[C@@H](O)CN2C(=O)[C@@H](NC(=O)CCCCCOCCOc2ccc(Nc3ncc(Br)c(NCCCN(C)C(=O)C4CCC4)n3)cc2)C(C)(C)C)cc1` came in with a DC50 above 1000 nM.
Compound `Cc1ncsc1-c1ccc(CNC(=O)[C@@H]2C[C@@H](O)CN2C(=O)[C@@H](NC(=O)COCCOCCCCOCCCCOCCOCCOc2ccc(Nc3ncc(Br)c(NCCCN(C)C(=O)C4CCC4)n3)cc2)C(C)(C)C)cc1` registered a DC50 in assay [1] of 3 nM. This compound also had an Emax in assay [3] of 96%.
In the case of `Cc1ncsc1-c1ccc(CNC(=O)[C@@H]2C[C@@H](O)CN2C(=O)[C@@H](NC(=O)COCCCOCCCCOCCCOc2ccc(Nc3ncc(Br)c(NCCCN(C)C(=O)C4CCC4)n3)cc2)C(C)C)cc1`, the DC50 in assay [1] was 44 nM. This compound also yielded an IC50 in assay [4] of 5500 nM. Besides, in assay [3], the Emax was 88%.
`Cc1ncsc1-c1ccc(CNC(=O)[C@@H]2C[C@@H](O)CN2C(=O)[C@@H](NC(=O)CCOCCCOCCCOCCCOCCCOc2ccc(Nc3ncc(Br)c(NCCCN(C)C(=O)C4CCC4)n3)cc2)C(C)(C)C)cc1` yielded a DC50 in assay [1] of 25 nM. This compound came in with an Emax in assay [3] of 96%.
The corresponding values for `Cc1ncsc1-c1ccc(CNC(=O)[C@@H]2C[C@@H](O)CN2C(=O)[C@@H](NC(=O)COCCOCCOCCOCCOCCOCCOc2ccc(Nc3ncc(Br)c(NCCCN(C)C(=O)C4CCC4)n3)cc2)C(C)(C)C)cc1` are 34 nM and 96%.
Take `Cc1ncsc1-c1ccc(CNC(=O)[C@@H]2C[C@@H](O)CN2C(=O)[C@H](C)NC(=O)COCCCOCCCCOCCCOc2ccc(Nc3ncc(Br)c(NCCCN(C)C(=O)C4CCC4)n3)cc2)cc1`: the DC50 in assay [1] was above 1000 nM. The compound also came in with an IC50 in assay [4] of 25000 nM. Further, the Emax in assay [3] turned out to be 34%.
In assay [1], `Cc1ncsc1-c1ccc(CNC(=O)[C@@H]2C[C@@H](O)CN2C(=O)[C@@H](NC(=O)COCCCCCOCCCCOCCCCOCCCCOCCCCCOc2ccc(Nc3ncc(Br)c(NCCCN(C)C(=O)C4CCC4)n3)cc2)C(C)(C)C)cc1` gave a DC50 of 292 nM. In assay [3], this compound showed an Emax of 76%.
The corresponding values for `Cc1ncsc1-c1ccc(CNC(=O)[C@@H]2C[C@@H](O)CN2C(=O)[C@@H](NC(=O)COCCOCCOCCOCCOc2ccc(Nc3ncc(Br)c(NCCCN(C)C(=O)C4CCC4)n3)cc2)C(C)(C)C)cc1` are 103 nM and 92%.
In turn, `Cc1ncsc1-c1ccc(CNC(=O)[C@@H]2C[C@@H](O)CN2C(=O)[C@@H](NC(=O)COCCCOCCCCOCCCOc2ccc(Nc3ncc(C4CC4)c(NCCCN(C)C(=O)C4CCC4)n3)cc2)C(C)(C)C)cc1` yielded a DC50 in assay [1] of 65 nM. Besides, in assay [2], binding was characterised by a dissociation constant (Kd) of 245 nM. In assay [3], this compound gave an Emax of 96%.
On to `Cc1ncsc1-c1ccc(CNC(=O)[C@@H]2C[C@@H](O)CN2C(=O)[C@@H](NC(=O)COCCOCCOCCOc2ccc(Nc3ncc(Br)c(NCCCN(C)C(=O)C4CCC4)n3)cc2)C(C)(C)C)cc1`, for which the DC50 in assay [1] is above 1000 nM.
As for `CCc1cnc(Nc2ccc(OCCCOCCCCOCCCOCC(=O)N[C@H](C(=O)N3C[C@H](O)C[C@H]3C(=O)NCc3ccc(-c4scnc4C)cc3)C(C)(C)C)cc2)nc1NCCCN(C)C(=O)C1CCC1`, the DC50 in assay [1] turned out to be 121 nM. In assay [2], this compound showed a Kd of 275 nM. For the same compound, the Emax in assay [3] stood at 77%.
Take `Cc1ncsc1-c1ccc(CNC(=O)[C@@H]2C[C@@H](O)CN2C(=O)[C@@H](NC(=O)COCCOCCCCOCCCCOCCOc2ccc(Nc3ncc(Br)c(NCCCN(C)C(=O)C4CCC4)n3)cc2)C(C)(C)C)cc1`: half-maximal degradation in assay [1] (DC50) was put at 6 nM. This compound also showed an Emax in assay [3] of 96%.
The like results for `Cc1ncsc1-c1ccc(CNC(=O)[C@@H]2C[C@@H](O)CN2C(=O)[C@@H](NC(=O)COCCOCCOCCOCCOCCOc2ccc(Nc3ncc(Br)c(NCCCN(C)C(=O)C4CCC4)n3)cc2)C(C)(C)C)cc1` were, in that order, 29 nM and 96%.
`Cc1ncsc1-c1ccc(CNC(=O)[C@@H]2C[C@@H](O)CN2C(=O)[C@@H](NC(=O)COCCOCCOc2ccc(Nc3ncc(Br)c(NCCCN(C)C(=O)C4CCC4)n3)cc2)C(C)(C)C)cc1` displayed a DC50 in assay [1] above 1000 nM.
Still for that read-out and setting: with `Cc1ncsc1-c1ccc(CNC(=O)[C@@H]2C[C@@H](O)CN2C(=O)[C@@H](NC(=O)COCCCCOc2ccc(Nc3ncc(Br)c(NCCCN(C)C(=O)C4CCC4)n3)cc2)C(C)(C)C)cc1` the figure was above 1000 nM.
`Cc1ncsc1-c1ccc(CNC(=O)[C@@H]2C[C@@H](O)CN2C(=O)[C@@H](NC(=O)CCCCCOCCCCOCCCCOc2ccc(Nc3ncc(Br)c(NCCCN(C)C(=O)C4CCC4)n3)cc2)C(C)(C)C)cc1` had a DC50 in assay [1] of 95 nM. In addition, the Emax in assay [3] was 90%.
